Source: ChEMBL document CHEMBL1133729, “Design, synthesis, and structure-activity relationships of phthalimide-phenylpiperazines: a novel series of potent and selective alpha(1)(a)-adrenergic receptor antagonists” (J Med Chem, 2000)

How the values were obtained:
[1] = target: T1, Alpha-1B adrenergic receptor (Homo sapiens, UniProt P35368); assay: Binding affinity towards cloned human alpha-1B adrenergic receptor was determined using [125]-HEAT as radioligand
T1 sequence (P35368 whole entry): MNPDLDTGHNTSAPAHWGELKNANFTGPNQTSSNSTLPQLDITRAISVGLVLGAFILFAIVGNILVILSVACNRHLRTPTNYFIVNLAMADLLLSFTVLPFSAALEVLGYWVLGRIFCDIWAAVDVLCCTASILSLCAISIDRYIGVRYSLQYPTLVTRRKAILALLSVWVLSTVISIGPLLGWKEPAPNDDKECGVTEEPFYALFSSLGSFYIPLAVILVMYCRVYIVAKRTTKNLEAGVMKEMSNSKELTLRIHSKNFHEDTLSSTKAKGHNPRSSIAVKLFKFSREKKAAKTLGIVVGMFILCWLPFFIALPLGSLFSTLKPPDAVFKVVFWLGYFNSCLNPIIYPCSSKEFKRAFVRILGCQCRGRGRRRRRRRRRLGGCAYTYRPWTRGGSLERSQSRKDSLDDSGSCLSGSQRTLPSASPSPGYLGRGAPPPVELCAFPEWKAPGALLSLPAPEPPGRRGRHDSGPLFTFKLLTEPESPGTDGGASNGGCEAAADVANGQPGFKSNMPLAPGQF
Procedure, shortened: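 Human α1a, α1b and α1d cDNAs transiently expressed in COS-1 cells (DEAE-dextran); membranes harvested 72 h post-transfection. Competition versus 50 pM [125I]HEAT (final), 0.1 pM–10 μM test compound in half-log steps, in TNE buffer pH 7.4. Membrane protein 0.1 μg (α1a, α1b) or 2.6 μg (α1d); 1 h at 25 °C. Filtration, scintillation counting; Ki = IC50/(1 + [L]/Kd). Ratios are subtype Ki over α1a Ki.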

[2] = target: Histamine H1 receptor (Cavia porcellus) (UniProt P31389); assay: Compound at 1 uM was tested for the inhibition of radioligand [3H]pyrilamine binding to central histamine H1 receptor in guinea pig brain
Procedure, shortened: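 Central H1 from guinea pig brain membranes; [3H]pyrilamine 25 °C for 60 min, pH 7.4 Tris-HCl/NaCl/EDTA buffer; 1 μM pyrilamine for nonspecific binding. Percent inhibition by compound at 1 μM, duplicate; filtered, scintillation counted.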

[3] = target: T2, Alpha-2C adrenergic receptor (Homo sapiens) (UniProt P18825); assay: Compound at 1 uM was tested for the inhibition of radioligand [3H]MK-912 binding to recombinant human alpha-2C adrenergic receptor
T2 sequence (whole entry): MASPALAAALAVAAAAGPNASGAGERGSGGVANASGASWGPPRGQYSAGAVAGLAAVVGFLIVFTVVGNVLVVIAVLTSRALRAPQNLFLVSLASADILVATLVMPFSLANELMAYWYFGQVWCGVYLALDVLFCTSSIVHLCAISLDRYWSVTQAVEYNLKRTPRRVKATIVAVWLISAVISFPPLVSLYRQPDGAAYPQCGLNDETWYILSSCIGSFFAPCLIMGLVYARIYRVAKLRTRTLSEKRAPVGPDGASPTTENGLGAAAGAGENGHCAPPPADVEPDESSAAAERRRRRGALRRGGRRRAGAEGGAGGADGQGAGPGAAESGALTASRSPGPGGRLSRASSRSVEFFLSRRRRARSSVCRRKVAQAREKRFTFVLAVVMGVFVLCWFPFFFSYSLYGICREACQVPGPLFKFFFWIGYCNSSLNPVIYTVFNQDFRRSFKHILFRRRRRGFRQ
Procedure, shortened: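 Recombinant human α2a or α2c receptors in CHO cell membranes; [3H]MK912, 60 min at 25 °C in 50 mM Tris-HCl, 150 mM NaCl, 5 mM EDTA, pH 7.4; WB4101 (10 μM) for nonspecific binding. Percent inhibition at 1 μM in duplicate; filtration, scintillation counting.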

D(2) dopamine receptor [4] = target: T3, D(2) dopamine receptor (Homo sapiens, UniProt P14416); assay: Compound at 1 uM was tested for the inhibition of radioligand [3H]spiperone binding to recombinant human Dopamine receptor D2S
Procedure, shortened: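 Human D2S in CHO membranes; [3H]spiperone, 37 °C for 120 min in 50 mM Tris-HCl, 150 mM NaCl, 5 mM EDTA, pH 7.4; 10 μM haloperidol for nonspecific binding. Percent inhibition at 1 μM, duplicate; filtration, scintillation counting.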

D(2) dopamine receptor [5] = target: T3, D(2) dopamine receptor; assay: Compound at 1 uM was tested for the inhibition of radioligand [3H]spiperone binding to recombinant human Dopamine receptor D2L
Procedure, shortened: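 D2L (human, CHO-expressed) membranes; [3H]spiperone, 25 °C, 120 min; pH 7.4 Tris-HCl/NaCl/EDTA; nonspecific with 10 μM haloperidol. Compound at 1 μM, percent inhibition in duplicate; filtration, scintillation counting.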

[6] = target: T4, 5-hydroxytryptamine receptor 1A (Homo sapiens) (UniProt P08908); assay: Compound at 1 uM was tested for the inhibition of radioligand [3H]8-OH-DPAT binding to recombinant human 5-hydroxytryptamine 1A receptor
T4 sequence (whole entry): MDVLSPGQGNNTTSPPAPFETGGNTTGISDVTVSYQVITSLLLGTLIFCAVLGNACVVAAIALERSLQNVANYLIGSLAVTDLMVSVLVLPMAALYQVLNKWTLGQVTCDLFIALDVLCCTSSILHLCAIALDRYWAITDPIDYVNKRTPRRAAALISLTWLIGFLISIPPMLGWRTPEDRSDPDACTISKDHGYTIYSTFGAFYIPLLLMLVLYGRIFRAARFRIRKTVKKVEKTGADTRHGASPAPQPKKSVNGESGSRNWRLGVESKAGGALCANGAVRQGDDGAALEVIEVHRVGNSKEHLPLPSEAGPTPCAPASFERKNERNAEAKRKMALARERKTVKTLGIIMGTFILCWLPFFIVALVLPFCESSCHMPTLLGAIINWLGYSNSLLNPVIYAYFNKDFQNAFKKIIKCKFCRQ

[7] = target: T5, Alpha-1A adrenergic receptor (Homo sapiens, UniProt P35348); assay: Binding affinity towards cloned human alpha-1A adrenergic receptor was determined using [125]-HEAT as radioligand
T5 sequence (P35348 whole entry): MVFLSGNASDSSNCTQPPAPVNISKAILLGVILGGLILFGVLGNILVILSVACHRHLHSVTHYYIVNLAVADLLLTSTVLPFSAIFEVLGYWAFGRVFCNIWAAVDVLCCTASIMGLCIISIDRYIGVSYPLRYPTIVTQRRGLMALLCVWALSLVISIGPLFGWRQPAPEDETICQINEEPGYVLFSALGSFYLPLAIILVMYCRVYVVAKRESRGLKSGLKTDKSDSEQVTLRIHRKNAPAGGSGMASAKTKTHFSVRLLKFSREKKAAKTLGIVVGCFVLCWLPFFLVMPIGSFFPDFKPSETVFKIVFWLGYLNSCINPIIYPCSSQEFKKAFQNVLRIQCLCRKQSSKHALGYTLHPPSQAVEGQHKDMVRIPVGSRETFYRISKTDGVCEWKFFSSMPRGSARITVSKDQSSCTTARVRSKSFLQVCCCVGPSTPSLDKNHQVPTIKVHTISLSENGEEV

Histamine H1 receptor (Cavia porcellus), sequence (P31389 whole entry): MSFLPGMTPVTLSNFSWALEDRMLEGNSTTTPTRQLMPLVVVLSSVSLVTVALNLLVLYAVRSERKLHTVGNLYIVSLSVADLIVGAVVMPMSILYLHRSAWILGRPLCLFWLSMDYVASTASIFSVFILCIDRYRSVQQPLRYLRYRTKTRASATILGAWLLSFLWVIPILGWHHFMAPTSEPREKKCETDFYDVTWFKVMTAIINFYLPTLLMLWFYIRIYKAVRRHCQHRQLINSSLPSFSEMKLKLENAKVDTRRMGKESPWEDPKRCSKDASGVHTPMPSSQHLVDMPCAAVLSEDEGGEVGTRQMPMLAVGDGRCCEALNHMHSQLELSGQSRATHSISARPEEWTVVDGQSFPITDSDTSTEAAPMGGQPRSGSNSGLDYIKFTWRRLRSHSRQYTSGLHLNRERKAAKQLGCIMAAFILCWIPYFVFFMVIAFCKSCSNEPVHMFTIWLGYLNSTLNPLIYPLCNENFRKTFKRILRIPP
T3 sequence (P14416 whole entry): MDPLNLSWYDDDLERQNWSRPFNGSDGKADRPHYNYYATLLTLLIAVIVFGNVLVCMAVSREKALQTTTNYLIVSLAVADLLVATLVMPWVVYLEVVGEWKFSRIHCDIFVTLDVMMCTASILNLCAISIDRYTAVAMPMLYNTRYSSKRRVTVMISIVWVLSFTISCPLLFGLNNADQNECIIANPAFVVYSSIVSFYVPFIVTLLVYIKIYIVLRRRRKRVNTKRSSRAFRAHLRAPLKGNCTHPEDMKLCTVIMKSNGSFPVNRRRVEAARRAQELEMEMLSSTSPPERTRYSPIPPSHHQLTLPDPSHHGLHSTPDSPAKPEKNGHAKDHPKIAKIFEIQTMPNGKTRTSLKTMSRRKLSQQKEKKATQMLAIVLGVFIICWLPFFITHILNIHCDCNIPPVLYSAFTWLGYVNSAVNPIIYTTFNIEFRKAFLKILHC

In the case of `CC(C)Oc1ccccc1N1CCN(CCCNC(=O)c2ccc3c(c2)C(=O)N(c2cccc(F)c2)C3=O)CC1`, the Ki [1] is reported as 482 nM, the inhibition [2] is reported as 87% and the inhibition [3] is reported as 86%. It also gave an inhibition (D(2) dopamine receptor [4]) of 90%, an inhibition (D(2) dopamine receptor [5]) of 89% and an inhibition [6] of 95%. For the same molecule, the Ki [7] was 0.41 nM.
`CCOc1ccccc1OCCN[C@H](C)Cc1ccc(OC)c(S(N)(=O)=O)c1` [TAMSULOSIN] gave a Ki [1] of 1.92 nM, an inhibition [2] of 18% and an inhibition [3] of 41%. It also gave an inhibition (D(2) dopamine receptor [4]) of 73%, an inhibition (D(2) dopamine receptor [5]) of 53% and an inhibition [6] of 115%.
With `CC(C)Oc1ccccc1N1CCN(C[C@@H](O)CNC(=O)c2ccc3c(c2)C(=O)N(c2cccc(F)c2)C3=O)CC1` the Ki [1] was > 2000 nM, the inhibition [2] was 95% and the inhibition [3] was 8%. For the same molecule, the inhibition (D(2) dopamine receptor [4]) was 51%, the inhibition (D(2) dopamine receptor [5]) was 55% and the inhibition [6] was 98%. For the same molecule, the Ki [7] was 1.02 nM.
`COc1ccc(N2C(=O)c3ccc(C(=O)NCCCN4CCN(c5ccccc5OC(C)C)CC4)cc3C2=O)cc1` gave a Ki [1] of 361 nM, an inhibition [2] of 97% and an inhibition [3] of 76%. The inhibition (D(2) dopamine receptor [4]) was 87%, the inhibition (D(2) dopamine receptor [5]) was 83% and the inhibition [6] was 104%. For the same molecule, the Ki [7] was 0.11 nM.
In the case of `Cc1ccc(N2C(=O)c3ccc(C(=O)NC[C@H](O)CN4CCN(c5ccccc5OC(C)C)CC4)cc3C2=O)cc1`, the Ki [1] is reported as > 1650 nM, the inhibition [2] is reported as 93% and the inhibition [3] is reported as 14%. It also gave an inhibition (D(2) dopamine receptor [4]) of 70%, an inhibition (D(2) dopamine receptor [5]) of 68% and an inhibition [6] of 92%. It also gave a Ki [7] of 0.29 nM.
For `CC(C)Oc1ccccc1N1CCN(C[C@@H](O)CNC(=O)c2ccc3c(c2)C(=O)N(c2ccc(N(C)C)cc2)C3=O)CC1`, the Ki [1] was > 2000 nM, the inhibition [2] was 88% and the inhibition [3] was 11%. The inhibition (D(2) dopamine receptor [4]) was 71%, the inhibition (D(2) dopamine receptor [5]) was 71% and the inhibition [6] was 92%. The Ki [7] was 0.33 nM.
For `Cc1ccc(N2C(=O)c3ccc(C(=O)NCCCN4CCN(c5ccccc5OC(C)C)CC4)cc3C2=O)cc1`, the Ki [1] was > 2000 nM, the inhibition [2] was 97% and the inhibition [3] was 83%. It also gave an inhibition (D(2) dopamine receptor [4]) of 94%, an inhibition (D(2) dopamine receptor [5]) of 83% and an inhibition [6] of 90%. The Ki [7] was 0.16 nM.
